The source made the active and inactive calls. The calls are words filed in the database; no cut-off is given here.
Key:
[1] = molecular target: Mitogen-activated protein kinase 9 (Homo sapiens) (UniProt P45984); assay: Inhibition of JNK2 in human SKCO1 cells at 1 uM after 4 hrs using biotin labeled DLKPSNIVVK probe by mass-spectrometric analysis relative to control; format: cell-based
[2] = molecular target: Cyclin-dependent kinase 16 (Homo sapiens) (UniProt Q00536); assay: Inhibition of PCTAIRE1 in human SKCO1 cells at 1 uM after 4 hrs using biotin labeled SKLTDNLVALKEIR probe by mass-spectrometric analysis relative to control; format: cell-based
Summary of the method: (§1)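 Live SK-CO-1 cells exposed to compound at 1 μM or DMSO for 4 h (KiNativ). Lysates then labeled with lysine-reactive ATP/ADP-biotin probe, and probe-labeled kinase peptides quantified by mass spectrometry. Percent inhibition of probe-dependent recovery calculated relative to DMSO-treated cells.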

[3] = molecular target: Cyclin-dependent kinase 6 (Homo sapiens) (UniProt Q00534); assay: Inhibition of CDK6 in human SKCO1 cells at 1 uM after 4 hrs using biotin labeled DLKPQNILVTSSGQIK probe by mass-spectrometric analysis relative to control; format: cell-based
[4] = molecular target: Serine/threonine-protein kinase Nek6 (Homo sapiens) (UniProt Q9HC98); assay: Inhibition of NEK6 in human SKCO1 cells at 1 uM after 4 hrs using biotin labeled TVALKK probe by mass-spectrometric analysis relative to control; format: cell-based
Serine/threonine-protein kinase Nek6 (Homo sapiens), sequence (Q9HC98 whole entry): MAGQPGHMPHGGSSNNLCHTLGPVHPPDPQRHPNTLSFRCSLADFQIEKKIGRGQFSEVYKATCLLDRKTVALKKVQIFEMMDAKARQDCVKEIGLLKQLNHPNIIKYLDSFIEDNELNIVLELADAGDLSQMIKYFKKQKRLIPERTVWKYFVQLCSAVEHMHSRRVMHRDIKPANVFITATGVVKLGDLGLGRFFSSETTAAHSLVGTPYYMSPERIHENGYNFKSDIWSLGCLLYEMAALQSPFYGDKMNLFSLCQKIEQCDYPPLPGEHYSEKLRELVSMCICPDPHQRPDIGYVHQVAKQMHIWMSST

[5] = molecular target: Mitogen-activated protein kinase 8 (Homo sapiens) (UniProt P45983); assay: Inhibition of JNK1 in human SKCO1 cells at 1 uM after 4 hrs using biotin labeled DLKPSNIVVK probe by mass-spectrometric analysis relative to control; format: cell-based
[6] = molecular target: SRSF protein kinase 1 (Homo sapiens) (UniProt Q96SB4); assay: Inhibition of SRPK1 in human SKCO1 cells at 1 uM after 4 hrs using biotin labeled IIHTDIKPENILLSVNEQYIR probe by mass-spectrometric analysis relative to control; format: cell-based; summary of the method: as §1
[7] = molecular target: Mitogen-activated protein kinase 14 (Homo sapiens) (UniProt Q16539); assay: Inhibition of p38a in human SKCO1 cells at 1 uM after 4 hrs using biotin labeled DLKPSNLAVNEDCELK probe by mass-spectrometric analysis relative to control; format: cell-based; summary of the method: as §1
Mitogen-activated protein kinase 14 (Homo sapiens), sequence (Q16539 whole entry, the tested form may be a part): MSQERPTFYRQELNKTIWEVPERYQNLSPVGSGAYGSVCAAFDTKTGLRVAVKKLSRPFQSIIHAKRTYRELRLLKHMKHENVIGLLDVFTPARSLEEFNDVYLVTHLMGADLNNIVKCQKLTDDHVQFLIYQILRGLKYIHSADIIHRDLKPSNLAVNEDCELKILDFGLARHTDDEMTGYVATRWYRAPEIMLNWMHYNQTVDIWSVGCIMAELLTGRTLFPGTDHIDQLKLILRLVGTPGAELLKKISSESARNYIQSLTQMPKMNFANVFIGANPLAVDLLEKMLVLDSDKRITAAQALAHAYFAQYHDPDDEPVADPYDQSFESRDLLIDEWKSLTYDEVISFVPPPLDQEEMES

[8] = molecular target: Ribosomal protein S6 kinase alpha-1 (Homo sapiens) (UniProt Q15418); assay: Inhibition of RSK1 domain2 in human SKCO1 cells at 1 uM after 4 hrs using biotin labeled DLKPSNILYVDESGNPECLR probe by mass-spectrometric analysis relative to control; format: cell-based
[9] = molecular target: Eukaryotic elongation factor 2 kinase (Homo sapiens) (UniProt O00418); assay: Inhibition of eEF2K in human SKCO1 cells at 1 uM after 4 hrs using biotin labeled YIKYNSNSGFVR probe by mass-spectrometric analysis relative to control; format: cell-based
[10] = molecular target: Dual specificity mitogen-activated protein kinase kinase 1 (Homo sapiens) (UniProt Q02750); assay: Inhibition of MAP2K1 in human SKCO1 cells at 1 uM after 4 hrs using biotin labeled DVKPSNILVNSR probe by mass-spectrometric analysis relative to control; format: cell-based
Dual specificity mitogen-activated protein kinase kinase 1 (Homo sapiens), sequence (Q02750 whole entry): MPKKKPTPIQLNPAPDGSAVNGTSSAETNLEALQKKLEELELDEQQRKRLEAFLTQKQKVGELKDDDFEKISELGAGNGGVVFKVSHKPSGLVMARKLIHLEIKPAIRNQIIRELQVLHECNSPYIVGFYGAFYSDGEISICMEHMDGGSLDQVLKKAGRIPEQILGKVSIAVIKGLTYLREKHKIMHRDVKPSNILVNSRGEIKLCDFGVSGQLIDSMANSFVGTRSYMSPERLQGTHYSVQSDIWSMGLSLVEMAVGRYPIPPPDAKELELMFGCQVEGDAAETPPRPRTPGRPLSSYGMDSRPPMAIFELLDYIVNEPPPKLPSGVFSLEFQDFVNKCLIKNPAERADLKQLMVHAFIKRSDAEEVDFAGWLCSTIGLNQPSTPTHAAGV
Summary of the method: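 Live SK-CO-1 cells treated 4 h at 1 μM (DMSO control); cells lysed and lysates labeled with lysine-reactive ATP/ADP-biotin probe (KiNativ); probe-labeled kinase peptides quantified by mass spectrometry; inhibition expressed as percent reduction in probe-dependent recovery versus DMSO-treated cells.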

[11] = molecular target: Mitogen-activated protein kinase 1 (Homo sapiens) (UniProt P28482); assay: Inhibition of Erk2 in human SKCO1 cells at 1 uM after 4 hrs using biotin labeled DLKPSNLLLNTTCDLK probe by mass-spectrometric analysis relative to control; format: cell-based
[12] = molecular target: Mitogen-activated protein kinase kinase kinase kinase 5 (Homo sapiens) (UniProt Q9Y4K4); assay: Inhibition of KHS1 in human SKCO1 cells at 1 uM after 4 hrs using biotin labeled NVHTGELAAVKIIK probe by mass-spectrometric analysis relative to control; format: cell-based
Mitogen-activated protein kinase kinase kinase kinase 5 (Homo sapiens), sequence (Q9Y4K4 whole entry, looked up): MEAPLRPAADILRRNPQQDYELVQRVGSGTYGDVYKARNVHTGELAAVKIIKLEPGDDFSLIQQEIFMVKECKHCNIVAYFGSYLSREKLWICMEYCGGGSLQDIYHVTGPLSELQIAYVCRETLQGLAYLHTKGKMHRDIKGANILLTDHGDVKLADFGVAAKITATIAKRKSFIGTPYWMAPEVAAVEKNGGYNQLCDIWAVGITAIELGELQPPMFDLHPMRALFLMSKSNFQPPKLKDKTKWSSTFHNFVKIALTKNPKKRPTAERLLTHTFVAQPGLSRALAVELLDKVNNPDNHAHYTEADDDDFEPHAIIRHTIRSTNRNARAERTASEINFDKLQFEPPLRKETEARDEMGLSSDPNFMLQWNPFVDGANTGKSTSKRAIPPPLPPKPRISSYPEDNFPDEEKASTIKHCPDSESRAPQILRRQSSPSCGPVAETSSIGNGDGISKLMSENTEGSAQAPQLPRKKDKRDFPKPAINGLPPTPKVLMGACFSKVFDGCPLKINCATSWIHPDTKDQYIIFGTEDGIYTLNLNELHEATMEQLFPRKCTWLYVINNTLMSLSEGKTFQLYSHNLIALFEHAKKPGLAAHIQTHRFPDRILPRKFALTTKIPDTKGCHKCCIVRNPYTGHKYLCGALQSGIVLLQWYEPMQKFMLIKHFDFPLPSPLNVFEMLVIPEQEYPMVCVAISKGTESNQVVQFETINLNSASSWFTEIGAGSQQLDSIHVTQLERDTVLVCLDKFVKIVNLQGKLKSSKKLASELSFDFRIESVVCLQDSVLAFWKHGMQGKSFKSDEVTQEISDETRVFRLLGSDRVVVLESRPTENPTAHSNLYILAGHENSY

[13] = molecular target: Tyrosine-protein kinase SYK (Homo sapiens) (UniProt P43405); assay: Inhibition of SYK in human SKCO1 cells at 1 uM after 4 hrs using biotin labeled ISDFGLSKALR probe by mass-spectrometric analysis relative to control; format: cell-based; summary of the method: as §1
[14] = molecular target: Cyclin-dependent kinase 5 (Homo sapiens) (UniProt Q00535); assay: Inhibition of CDK5 in human SKCO1 cells at 1 uM after 4 hrs using biotin labeled DLKPQNLLINR probe by mass-spectrometric analysis relative to control; format: cell-based
[15] = molecular target: Mitogen-activated protein kinase 10 (Homo sapiens) (UniProt P53779); assay: Inhibition of JNK3 in human SKCO1 cells at 1 uM after 4 hrs using biotin labeled DLKPSNIVVK probe by mass-spectrometric analysis relative to control; format: cell-based
[16] = molecular target: Tyrosine-protein kinase FRK (Homo sapiens) (UniProt P42685); assay: Inhibition of FRK in human SKCO1 cells at 1 uM after 4 hrs using biotin labeled HEIKLPVK probe by mass-spectrometric analysis relative to control; format: cell-based
NCI-H23 = assay: Antiproliferative activity against human NCI-H23 cells harboring KRAS G12C mutant after 72 hrs by CellTiter-Glo assay; format: functional, cell-based
Summary of the method: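 NCI-H23 or NCI-H358 cells seeded at 2000 cells/well and grown 48 h before drug. Varying doses were added and cells incubated 72 h. Viability was read as CellTiter-Glo luminescence, and growth-inhibition IC50 was calculated from dose-response curves.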

[17] = molecular target: Serine/threonine-protein kinase/endoribonuclease IRE2 (Homo sapiens) (UniProt Q76MJ5); assay: Inhibition of IRE2 in human SKCO1 cells at 1 uM after 4 hrs using biotin labeled DLKPGNILITGPDSQGLGR probe by mass-spectrometric analysis relative to control; format: cell-based
[18] = molecular target: T1, Dual specificity mitogen-activated protein kinase kinase 5 (Homo sapiens) (UniProt Q13163); assay: Inhibition of MAP2K5 in human SKCO1 cells at 1 uM after 4 hrs using biotin labeled DVKPSNMLVNTR probe by mass-spectrometric analysis relative to control; format: cell-based
T1 sequence (whole entry): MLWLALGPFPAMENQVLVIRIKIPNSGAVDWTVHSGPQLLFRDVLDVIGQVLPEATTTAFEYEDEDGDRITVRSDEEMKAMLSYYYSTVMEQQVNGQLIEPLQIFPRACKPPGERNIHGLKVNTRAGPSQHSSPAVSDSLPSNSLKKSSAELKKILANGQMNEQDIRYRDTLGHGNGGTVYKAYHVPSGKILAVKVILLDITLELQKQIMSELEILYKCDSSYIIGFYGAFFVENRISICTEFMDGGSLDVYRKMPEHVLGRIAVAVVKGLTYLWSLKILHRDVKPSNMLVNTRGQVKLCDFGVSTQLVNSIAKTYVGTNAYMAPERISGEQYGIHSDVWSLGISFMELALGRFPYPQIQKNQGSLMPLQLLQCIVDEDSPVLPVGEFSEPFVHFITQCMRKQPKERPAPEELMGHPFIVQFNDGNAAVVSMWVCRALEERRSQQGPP

[19] = molecular target: Serine/threonine-protein kinase Sgk3 (Homo sapiens) (UniProt Q96BR1); assay: Inhibition of SGK3 in human SKCO1 cells at 1 uM after 4 hrs using biotin labeled FYAVKVLQK probe by mass-spectrometric analysis relative to control; format: cell-based
[20] = molecular target: Serine/threonine-protein kinase ATR (Homo sapiens) (UniProt Q13535); assay: Inhibition of ATR in human SKCO1 cells at 1 uM after 4 hrs using biotin labeled FYIMMCKPK probe by mass-spectrometric analysis relative to control; format: cell-based
Serine/threonine-protein kinase ATR (Homo sapiens), sequence (Q13535 whole entry, looked up): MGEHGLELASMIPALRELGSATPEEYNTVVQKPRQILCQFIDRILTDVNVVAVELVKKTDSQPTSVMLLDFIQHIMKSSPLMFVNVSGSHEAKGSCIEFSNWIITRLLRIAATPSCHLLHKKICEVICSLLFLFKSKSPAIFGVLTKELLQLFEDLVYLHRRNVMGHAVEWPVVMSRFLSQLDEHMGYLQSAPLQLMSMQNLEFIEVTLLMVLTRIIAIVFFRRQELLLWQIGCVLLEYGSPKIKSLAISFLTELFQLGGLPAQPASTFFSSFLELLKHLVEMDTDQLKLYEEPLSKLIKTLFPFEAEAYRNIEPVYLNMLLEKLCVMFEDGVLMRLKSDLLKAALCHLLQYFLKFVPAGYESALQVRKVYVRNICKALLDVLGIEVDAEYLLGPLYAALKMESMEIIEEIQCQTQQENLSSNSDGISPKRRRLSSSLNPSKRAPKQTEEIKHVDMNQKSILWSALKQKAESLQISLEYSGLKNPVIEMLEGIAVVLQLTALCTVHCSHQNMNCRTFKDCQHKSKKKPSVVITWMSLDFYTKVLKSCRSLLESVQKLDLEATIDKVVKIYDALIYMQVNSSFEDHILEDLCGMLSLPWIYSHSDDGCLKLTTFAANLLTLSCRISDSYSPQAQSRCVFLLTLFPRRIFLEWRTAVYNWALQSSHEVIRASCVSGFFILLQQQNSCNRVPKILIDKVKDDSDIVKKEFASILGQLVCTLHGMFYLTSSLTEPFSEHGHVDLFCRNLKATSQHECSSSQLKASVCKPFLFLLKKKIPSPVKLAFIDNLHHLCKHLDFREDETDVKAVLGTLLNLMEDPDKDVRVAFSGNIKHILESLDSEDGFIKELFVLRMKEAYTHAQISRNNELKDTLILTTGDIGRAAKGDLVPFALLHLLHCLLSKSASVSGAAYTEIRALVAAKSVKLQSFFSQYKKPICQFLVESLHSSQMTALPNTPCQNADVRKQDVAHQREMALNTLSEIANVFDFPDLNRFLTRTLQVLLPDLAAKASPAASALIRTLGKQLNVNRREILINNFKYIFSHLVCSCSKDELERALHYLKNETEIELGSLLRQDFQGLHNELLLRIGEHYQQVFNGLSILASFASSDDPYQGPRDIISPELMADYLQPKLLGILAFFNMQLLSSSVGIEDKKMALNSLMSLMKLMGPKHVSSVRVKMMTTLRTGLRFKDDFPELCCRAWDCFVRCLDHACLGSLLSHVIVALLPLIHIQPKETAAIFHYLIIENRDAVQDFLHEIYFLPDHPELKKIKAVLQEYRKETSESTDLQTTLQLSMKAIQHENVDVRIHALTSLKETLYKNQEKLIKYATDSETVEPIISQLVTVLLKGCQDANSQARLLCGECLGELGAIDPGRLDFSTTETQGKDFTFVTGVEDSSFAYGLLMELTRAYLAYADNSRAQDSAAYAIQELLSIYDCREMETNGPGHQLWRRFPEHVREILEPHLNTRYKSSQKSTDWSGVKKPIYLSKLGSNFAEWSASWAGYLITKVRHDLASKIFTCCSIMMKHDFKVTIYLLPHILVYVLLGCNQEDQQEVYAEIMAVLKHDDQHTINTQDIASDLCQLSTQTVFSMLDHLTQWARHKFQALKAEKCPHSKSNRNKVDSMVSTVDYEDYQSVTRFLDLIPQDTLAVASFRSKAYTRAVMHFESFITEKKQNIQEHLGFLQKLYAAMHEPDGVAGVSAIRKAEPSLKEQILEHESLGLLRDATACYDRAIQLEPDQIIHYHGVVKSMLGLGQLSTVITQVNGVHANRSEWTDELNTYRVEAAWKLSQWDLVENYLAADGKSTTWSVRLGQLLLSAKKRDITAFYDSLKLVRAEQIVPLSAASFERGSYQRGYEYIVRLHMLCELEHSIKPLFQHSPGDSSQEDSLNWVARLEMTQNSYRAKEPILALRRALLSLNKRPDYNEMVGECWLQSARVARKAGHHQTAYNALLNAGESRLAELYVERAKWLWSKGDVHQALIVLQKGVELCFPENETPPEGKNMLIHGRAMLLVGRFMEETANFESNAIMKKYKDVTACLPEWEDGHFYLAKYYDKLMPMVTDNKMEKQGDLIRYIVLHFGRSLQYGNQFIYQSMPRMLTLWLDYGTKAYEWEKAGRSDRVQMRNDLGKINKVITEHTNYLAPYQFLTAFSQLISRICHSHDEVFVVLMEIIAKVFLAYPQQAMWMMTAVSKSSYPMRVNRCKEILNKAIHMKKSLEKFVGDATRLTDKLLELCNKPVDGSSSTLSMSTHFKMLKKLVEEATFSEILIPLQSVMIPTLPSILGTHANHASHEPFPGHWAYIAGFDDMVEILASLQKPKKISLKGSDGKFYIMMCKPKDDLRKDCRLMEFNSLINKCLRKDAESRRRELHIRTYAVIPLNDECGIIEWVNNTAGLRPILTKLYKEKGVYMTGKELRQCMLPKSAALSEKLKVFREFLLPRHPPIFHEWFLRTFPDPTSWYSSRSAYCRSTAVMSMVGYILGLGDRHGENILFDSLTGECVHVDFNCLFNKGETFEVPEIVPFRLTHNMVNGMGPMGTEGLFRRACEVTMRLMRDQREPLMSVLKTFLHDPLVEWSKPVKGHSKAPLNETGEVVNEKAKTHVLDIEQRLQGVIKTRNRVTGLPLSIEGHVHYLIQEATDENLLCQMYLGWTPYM

Mitogen-activated protein kinase 9 (Homo sapiens), sequence (P45984 whole entry, looked up): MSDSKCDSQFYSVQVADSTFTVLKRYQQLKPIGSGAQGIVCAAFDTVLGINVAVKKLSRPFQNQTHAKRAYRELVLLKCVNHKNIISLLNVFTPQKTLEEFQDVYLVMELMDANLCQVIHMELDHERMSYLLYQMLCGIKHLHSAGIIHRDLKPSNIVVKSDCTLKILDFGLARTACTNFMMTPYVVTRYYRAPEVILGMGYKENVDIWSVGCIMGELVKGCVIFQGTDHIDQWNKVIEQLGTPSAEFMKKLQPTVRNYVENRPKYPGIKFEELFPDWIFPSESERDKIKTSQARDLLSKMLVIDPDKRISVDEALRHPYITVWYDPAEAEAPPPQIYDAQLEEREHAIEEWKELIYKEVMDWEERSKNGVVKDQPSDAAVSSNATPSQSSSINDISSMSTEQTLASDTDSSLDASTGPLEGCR

| SMILES | inhibition [1] [%] | inhibition [2] [%] | inhibition [3] [%] | inhibition [4] [%] | inhibition [5] [%] | inhibition [6] [%] | inhibition [7] [%] | inhibition [8] [%] | inhibition [9] [%] | inhibition [10] [%] | inhibition [11] [%] | inhibition [12] [%] | inhibition [13] [%] | inhibition [14] [%] | inhibition [15] [%] | inhibition [16] [%] | inhibition [17] [%] | inhibition [18] [%] | inhibition [19] [%] | inhibition [20] [%] | further results |
| --- | --- | --- | --- | --- | --- | --- | --- | --- | --- | --- | --- | --- | --- | --- | --- | --- | --- | --- | --- | --- | --- |
| C=CC(=O)Nc1ccccc1Oc1nc(Nc2cnn(CCOC)c2)ncc1Cl | 0.8 | -5.2 | 54.5 | -9.9 | 0.8 | -6.1 | -3.3 | 12.8 | 6.7 | 7.9 | 55.7 | -4.6 | -0.4 | 4.2 | 0.8 |  |  |  |  |  |  |
| C=CC(=O)Nc1ccccc1Nc1nc(Nc2ccc(N3CCN(C)CC3)cc2)ncc1Cl | 70 | -8 |  |  | 70 | 2.9 | -7.7 |  |  |  | 42.6 | 14.8 | -1.2 |  | 70 | 39.2 | 6.9 | 38.1 | -2.7 | -8.1 | Activity (NCI-H23): Active |
| COc1cc(O)c2c(c1)/C=C/C[C@H](O)[C@H](O)C(=O)/C=C\C[C@H](C)OC2=O |  |  | 68.8 | -9.7 |  |  |  | 6.4 | -7.7 | 95 |  |  |  | 2.1 |  | -9.6 | 21.4 | 86.8 | -1.4 | 2 | IC50 (NCI-H23; NCI-H23, 72 h): 1000 nM |

Reference: ChEMBL document CHEMBL4118021, “Studies of TAK1-centered polypharmacology with novel covalent TAK1 inhibitors” (Bioorg Med Chem, 2017)
